Source: ChEMBL document CHEMBL1770122, “Synthesis, antibacterial and antimycobacterial activities of some new 4-aryl/heteroaryl-2,6-dimethyl-3,5-bis-N-(aryl)-carbamoyl-1,4-dihydropyridines” (2011)
≈ marks a conversion by molar mass, not a printed value. Calls of active or inactive are those of the source. The calls are words filed in the database; no cut-off is given here.

Tests used:
[1] = system: Bacillus subtilis; experiment: Antimicrobial activity against Bacillus subtilis NCIM 2063/ATCC 6633 at 1000 ug/mL after 24 hrs by disc diffusion method; format: functional, organism-based
[2] = system: Escherichia coli; experiment: Antimicrobial activity against Escherichia coli NCIM 2068/ATCC 11105 at 12.5 ug/mL after 24 hrs by disc diffusion method; format: functional; details: NCIM 2068/ATCC 11105, 24 h, read-out: DIZ
Outline: (§1)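 NCIM cultures were used. Test solutions in DMSO, diluted from a 1 mg mL-1 stock to 12.5, 25 or 50 µg mL-1, were loaded onto sterile 5 mm filter-paper discs and dried. Nutrient agar was spread with 100 µL of 24 h bacterial suspension (10^8 cells mL-1). Incubation was 37 ± 1 °C for 24 h, and inhibition-zone diameter was read. DMSO served as control, with tetracyclin and streptomycin (50 µg mL-1) discs as standards. Triplicate, averaged.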

[3] = system: Escherichia coli; experiment: Antimicrobial activity against Escherichia coli NCIM 2068/ATCC 11105 at 1000 ug/mL after 24 hrs by disc diffusion method; format: functional, organism-based
[4] = system: Proteus vulgaris; experiment: Antimicrobial activity against Proteus vulgaris NCIM 2027/ATCC 13315 at 12.5 ug/mL after 24 hrs by disc diffusion method; format: functional; details: NCIM 2027/ATCC 13315, 24 h, read-out: DIZ; outline: as §1
[5] = system: Staphylococcus aureus; experiment: Antimicrobial activity against Staphylococcus aureus NCIM 2079/ATCC 6538P at 1000 ug/mL after 24 hrs by disc diffusion method; format: functional, organism-based
[6] = system: Staphylococcus aureus; experiment: Antimicrobial activity against methicillin-resistant Staphylococcus aureus at 12.5 ug/mL after 24 hrs by disc diffusion method; format: functional, organism-based
[7] = system: Staphylococcus aureus; experiment: Antimicrobial activity against methicillin-resistant Staphylococcus aureus at 25 ug/mL after 24 hrs by disc diffusion method; format: functional, organism-based
[8] = system: Bacillus subtilis; experiment: Antimicrobial activity against Bacillus subtilis NCIM 2063/ATCC 6633 at 12.5 ug/mL after 24 hrs by disc diffusion method; format: functional; details: for zone of inhibition at 12.5 µg/mL: NCIM 2063/ATCC 6633, 24 h, read-out: DIZ; outline: as §1
[9] = system: Staphylococcus aureus; experiment: Antimicrobial activity against methicillin-resistant Staphylococcus aureus at 1000 ug/mL after 24 hrs by disc diffusion method; format: functional; details: for zone of inhibition at 1000 µg/mL: read-out: DIZ
Outline: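 Disc diffusion on nutrient agar. Compound at 1 mg mL-1 (1000 µg mL-1) in DMSO was loaded onto 5 mm sterile filter-paper discs and dried. Plates were spread with 100 µL of a 24 h culture at 10^8 cells mL-1. Incubated at 37 ± 1 °C for 24 h; inhibition zone diameters recorded. DMSO control disc. Triplicate, averaged.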

[10] = system: Escherichia coli; experiment: Antimicrobial activity against Escherichia coli NCIM 2068/ATCC 11105 at 50 ug/mL after 24 hrs by disc diffusion method; format: functional; details: NCIM 2068/ATCC 11105, 24 h, read-out: DIZ; outline: as §1
[11] = system: Staphylococcus aureus; experiment: Antimicrobial activity against methicillin-resistant Staphylococcus aureus at 50 ug/mL after 24 hrs by disc diffusion method; format: functional, organism-based
[12] = system: Staphylococcus aureus; experiment: Antimicrobial activity against Staphylococcus aureus NCIM 2079/ATCC 6538P at 50 ug/mL after 24 hrs by disc diffusion method; format: functional; details: read-out: DIZ; outline: as §1
[13] = system: Staphylococcus aureus; experiment: Antimicrobial activity against Staphylococcus aureus NCIM 2079/ATCC 6538P at 12.5 ug/mL after 24 hrs by disc diffusion method; format: functional; details: for zone of inhibition at 12.5 µg/mL: read-out: DIZ; outline: as §1
[14] = system: Bacillus subtilis; experiment: Antimicrobial activity against Bacillus subtilis NCIM 2063/ATCC 6633 at 50 ug/mL after 24 hrs by disc diffusion method; format: functional; details: NCIM 2063/ATCC 6633, 24 h, read-out: DIZ; outline: as §1
[15] = system: Proteus vulgaris; experiment: Antimicrobial activity against Proteus vulgaris NCIM 2027/ATCC 13315 at 25 ug/mL after 24 hrs by disc diffusion method; format: functional; details: NCIM 2027/ATCC 13315, 24 h, read-out: DIZ; outline: as §1
[16] = system: Proteus vulgaris; experiment: Antimicrobial activity against Proteus vulgaris NCIM 2027/ATCC 13315 at 1000 ug/mL after 24 hrs by disc diffusion method; format: functional, organism-based
[17] = system: Staphylococcus aureus; experiment: Antimicrobial activity against Staphylococcus aureus NCIM 2079/ATCC 6538P at 25 ug/mL after 24 hrs by disc diffusion method; format: functional; details: read-out: DIZ; outline: as §1
[18] = system: Mycobacterium tuberculosis; experiment: Antimycobacterial activity against multidrug-susceptible Mycobacterium tuberculosis H37Rv ATCC 27294 after 4 weeks; format: functional; details: H37Rv ATCC 27294, 672 h
Outline: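 Lowenstein-Jensen proportion method. Drug at 6.25, 12.5, 25, 50 and 100 µg mL-1 in LJ medium slants, set overnight. Inoculated with 4 mg mL-1 suspension by 3 mm loop, 37 °C, 4 weeks. MIC is the lowest concentration fully inhibiting growth, by CFU versus medium, inoculated and DMSO controls. Three independent determinations.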

[19] = system: Escherichia coli; experiment: Antimicrobial activity against Escherichia coli NCIM 2068/ATCC 11105 at 25 ug/mL after 24 hrs by disc diffusion method; format: functional; details: NCIM 2068/ATCC 11105, 24 h, read-out: DIZ; outline: as §1
[20] = system: Bacillus subtilis; experiment: Antimicrobial activity against Bacillus subtilis NCIM 2063/ATCC 6633 at 25 ug/mL after 24 hrs by disc diffusion method; format: functional; details: NCIM 2063/ATCC 6633, 24 h, read-out: DIZ; outline: as §1
[21] = system: Proteus vulgaris; experiment: Antimicrobial activity against Proteus vulgaris NCIM 2027/ATCC 13315 at 50 ug/mL after 24 hrs by disc diffusion method; format: functional; details: NCIM 2027/ATCC 13315, 24 h, read-out: DIZ; outline: as §1

Compound	diameter of the inhibition zone (DIZ) [1]	zone of inhibition at 12.5 µg/mL [2] [mm]	diameter of the inhibition zone (DIZ) [3]	zone of inhibition at 12.5 µg/mL [4] [mm]	diameter of the inhibition zone (DIZ) [5]	diameter of the inhibition zone (DIZ) [6]	diameter of the inhibition zone (DIZ) [7]	zone of inhibition at 12.5 µg/mL [8] [mm]	zone of inhibition at 50 µg/mL [10] [mm]	diameter of the inhibition zone (DIZ) [11]	zone of inhibition at 50 µg/mL [12] [mm]	zone of inhibition at 50 µg/mL [14] [mm]	zone of inhibition at 25 µg/mL [15] [mm]	diameter of the inhibition zone (DIZ) [16]	zone of inhibition at 25 µg/mL [17] [mm]	MIC [18] [µg/mL]	zone of inhibition at 25 µg/mL [19] [mm]	zone of inhibition at 25 µg/mL [20] [mm]	zone of inhibition at 50 µg/mL [21] [mm]	zone of inhibition at 1000 µg/mL [9] [mm]	further results
CCc1ccc(C2C(C(=O)Nc3ccccc3)=C(C)NC(C)=C2C(=O)Nc2ccccc2)cc1	inactive	10	inactive	9	inactive	inactive	inactive	11	15	inactive	16	21	14	inactive	11	> 25	13	13	16		diameter of the inhibition zone (DIZ) [9]: inactive; zone of inhibition at 12.5 µg/mL [13]: 8 mm
CC1=C(C(=O)Nc2ccc(C)cc2)C(c2ccccn2)C(C(=O)Nc2ccc(C)cc2)=C(C)N1	inactive	8	inactive	9	inactive	inactive	inactive	9	14	inactive	12	12	12	inactive	10	> 25	10	10	16		diameter of the inhibition zone (DIZ) [9]: inactive; zone of inhibition at 12.5 µg/mL [13]: 8 mm
NC(=O)c1cnccn1 [PYRAZINAMIDE]																32 (≈ 260 µM)					
CN(C)[C@@H]1C(O)=C(C(N)=O)C(=O)[C@@]2(O)C(O)=C3C(=O)c4c(O)cccc4[C@@](C)(O)[C@H]3C[C@@H]12 [TETRACYCLINE]	inactive		inactive		inactive				25	inactive	22	20		inactive					21	15	
CC1=C(C(=O)Nc2ccccc2)C(c2ccco2)C(C(=O)Nc2ccccc2)=C(C)N1	inactive	12	inactive	8	inactive	inactive	inactive	10	18	inactive	14	16	13	inactive	12	> 25	15	14	17	10	zone of inhibition at 12.5 µg/mL [13]: 8 mm
CC1=C(C(=O)Nc2ccc(C)cc2)C(c2ccc[nH]2)C(C(=O)Nc2ccc(C)cc2)=C(C)N1	inactive	14	inactive	10	inactive	inactive	inactive	7	22	inactive	12	13	14	inactive	11	12.5 (≈ 28.4 µM)	19	11	18	10	zone of inhibition at 12.5 µg/mL [13]: 9 mm
CN[C@@H]1[C@H](O[C@H]2[C@H](O[C@H]3[C@H](O)[C@@H](O)[C@H](N=C(N)N)[C@@H](O)[C@@H]3N=C(N)N)O[C@@H](C)[C@]2(O)C=O)O[C@@H](CO)[C@H](O)[C@H]1O [STREPTOMYCIN]	inactive		inactive		inactive				23	inactive	21	22		inactive					26	18	
CC1=C(C(=O)Nc2ccccc2C)C(c2ccccn2)C(C(=O)Nc2ccccc2C)=C(C)N1	inactive	14	inactive	10	inactive	inactive	inactive		19	inactive	15	10	12	inactive	12	25 (≈ 55.2 µM)	17	8	16	8	diameter of the inhibition zone (DIZ) [8]: inactive; diameter of the inhibition zone (DIZ) [13]: inactive
